ChEMBL document CHEMBL3864121, “Development of ebsulfur analogues as potent antibacterials against methicillin-resistant Staphylococcus aureus” (Bioorg Med Chem, 2016)
Values after ≈ are worked out from the molar mass of the structure shown.

system: Staphylococcus aureus; experiment: Antibacterial activity against methicillin-sensitive Staphylococcus aureus ATCC 6538 measured after overnight incubation by broth double-dilution method; assay type: functional; conditions: not given
In short: (§1)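 MIC by broth double-dilution in liquid Mueller-Hinton medium. Values are reported in µg/mL.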

SMILES | MIC [µg/mL]
CCCCCCCCCCCCn1sc2ccccc2c1=O | 62.5 (≈ 196 µM)

system: Staphylococcus aureus; experiment: Antibacterial activity against methicillin-sensitive Staphylococcus aureus ATCC 25923 measured after overnight incubation by broth double-dilution method; assay type: functional; conditions: not given; in short: as §1

SMILES | MIC [µg/mL]
CCCCCCCCCCCCn1sc2ccccc2c1=O | 3.9 (≈ 12.2 µM)

system: Staphylococcus aureus; experiment: Antibacterial activity against methicillin-sensitive Staphylococcus aureus ATCC 29213 measured after overnight incubation by broth double-dilution method; assay type: functional; conditions: not given; in short: as §1

SMILES | MIC [µg/mL]
CCCCCCCCCCCCn1sc2ccccc2c1=O | 3.9 (≈ 12.2 µM)

system: Staphylococcus aureus; experiment: Antibacterial activity against methicillin-resistant Staphylococcus aureus ATCC 33591 measured after overnight incubation by broth double-dilution method; assay type: functional; conditions: not given; in short: as §1

SMILES | MIC [µg/mL]
CCCCCCCCCCCCn1sc2ccccc2c1=O | 2 (≈ 6.26 µM)

system: Staphylococcus aureus; experiment: Antibacterial activity against methicillin-resistant Staphylococcus aureus 1 measured after overnight incubation by broth double-dilution method; assay type: functional; conditions: not given; in short: as §1

SMILES | MIC [µg/mL]
CCCCCCCCCCCCn1sc2ccccc2c1=O | 0.25 (≈ 0.782 µM)

system: Staphylococcus aureus; experiment: Antibacterial activity against methicillin-resistant Staphylococcus aureus 2 measured after overnight incubation by broth double-dilution method; assay type: functional; conditions: not given; in short: as §1

SMILES | MIC [µg/mL]
CCCCCCCCCCCCn1sc2ccccc2c1=O | 1 (≈ 3.13 µM)

system: Staphylococcus aureus; experiment: Antibacterial activity against methicillin-resistant Staphylococcus aureus BRS3 measured after overnight incubation by broth double-dilution method; assay type: functional; conditions: not given; in short: as §1

SMILES | MIC [µg/mL]
CCCCCCCCCCCCn1sc2ccccc2c1=O | 15.6 (≈ 48.8 µM)

system: Staphylococcus aureus; experiment: Antibacterial activity against methicillin-resistant Staphylococcus aureus C1 measured after overnight incubation by broth double-dilution method; assay type: functional; conditions: not given; in short: as §1

SMILES | MIC [µg/mL]
CCCCCCCCCCCCn1sc2ccccc2c1=O | 3.9 (≈ 12.2 µM)

system: Staphylococcus aureus; experiment: Antibacterial activity against methicillin-resistant Staphylococcus aureus C2 measured after overnight incubation by broth double-dilution method; assay type: functional; conditions: not given; in short: as §1

SMILES | MIC [µg/mL]
CCCCCCCCCCCCn1sc2ccccc2c1=O | 1 (≈ 3.13 µM)

system: Staphylococcus aureus; experiment: Antibacterial activity against methicillin-resistant Staphylococcus aureus C7 measured after overnight incubation by broth double-dilution method; assay type: functional; conditions: not given; in short: as §1

SMILES | MIC [µg/mL]
CCCCCCCCCCCCn1sc2ccccc2c1=O | 2 (≈ 6.26 µM)

system: Staphylococcus aureus; experiment: Antibacterial activity against methicillin-resistant Staphylococcus aureus C14 measured after overnight incubation by broth double-dilution method; assay type: functional; conditions: not given; in short: as §1

SMILES | MIC [µg/mL]
CCCCCCCCCCCCn1sc2ccccc2c1=O | 15.6 (≈ 48.8 µM)

system: Staphylococcus aureus; experiment: Antibacterial activity against methicillin-resistant Staphylococcus aureus C16 measured after overnight incubation by broth double-dilution method; assay type: functional; conditions: not given; in short: as §1

SMILES | MIC [µg/mL]
CCCCCCCCCCCCn1sc2ccccc2c1=O | 3.9 (≈ 12.2 µM)

system: Staphylococcus aureus; experiment: Antibacterial activity against methicillin-resistant Staphylococcus aureus C19 measured after overnight incubation by broth double-dilution method; assay type: functional; conditions: not given; in short: as §1

SMILES | MIC [µg/mL]
CCCCCCCCCCCCn1sc2ccccc2c1=O | 1 (≈ 3.13 µM)

system: Staphylococcus aureus; experiment: Antibacterial activity against methicillin-resistant Staphylococcus aureus G1 measured after overnight incubation by broth double-dilution method; assay type: functional; conditions: not given; in short: as §1

SMILES | MIC [µg/mL]
CCCCCCCCCCCCn1sc2ccccc2c1=O | 0.5 (≈ 1.56 µM)

system: Staphylococcus aureus; experiment: Antibacterial activity against methicillin-resistant Staphylococcus aureus G6 measured after overnight incubation by broth double-dilution method; assay type: functional; conditions: not given; in short: as §1

SMILES | MIC [µg/mL]
CCCCCCCCCCCCn1sc2ccccc2c1=O | 1 (≈ 3.13 µM)

system: Staphylococcus aureus; experiment: Antibacterial activity against methicillin-resistant Staphylococcus aureus G12 measured after overnight incubation by broth double-dilution method; assay type: functional; conditions: not given; in short: as §1

SMILES | MIC [µg/mL]
CCCCCCCCCCCCn1sc2ccccc2c1=O | 1 (≈ 3.13 µM)

system: Staphylococcus aureus; experiment: Antibacterial activity against methicillin-resistant Staphylococcus aureus G14 measured after overnight incubation by broth double-dilution method; assay type: functional; conditions: not given; in short: as §1

SMILES | MIC [µg/mL]
CCCCCCCCCCCCn1sc2ccccc2c1=O | 2 (≈ 6.26 µM)

system: Staphylococcus aureus; experiment: Antibacterial activity against methicillin-resistant Staphylococcus aureus NRS4 measured after overnight incubation by broth double-dilution method; assay type: functional; conditions: not given; in short: as §1

SMILES | MIC [µg/mL]
CCCCCCCCCCCCn1sc2ccccc2c1=O | 3.9 (≈ 12.2 µM)

system: Staphylococcus aureus; experiment: Antibacterial activity against methicillin-resistant Staphylococcus aureus NRS51 measured after overnight incubation by broth double-dilution method; assay type: functional; conditions: not given; in short: as §1

SMILES | MIC [µg/mL]
CCCCCCCCCCCCn1sc2ccccc2c1=O | 3.9 (≈ 12.2 µM)

system: Staphylococcus aureus; experiment: Antibacterial activity against methicillin-resistant Staphylococcus aureus NRS77 measured after overnight incubation by broth double-dilution method; assay type: functional; conditions: not given; in short: as §1

SMILES | MIC [µg/mL]
CCCCCCCCCCCCn1sc2ccccc2c1=O | 2 (≈ 6.26 µM)

system: Staphylococcus aureus; experiment: Antibacterial activity against methicillin-resistant Staphylococcus aureus S14 measured after overnight incubation by broth double-dilution method; assay type: functional; conditions: not given; in short: as §1

SMILES | MIC [µg/mL]
CCCCCCCCCCCCn1sc2ccccc2c1=O | 1 (≈ 3.13 µM)

system: Staphylococcus aureus; experiment: Antibacterial activity against methicillin-resistant Staphylococcus aureus S17 measured after overnight incubation by broth double-dilution method; assay type: functional; conditions: not given; in short: as §1

SMILES | MIC [µg/mL]
CCCCCCCCCCCCn1sc2ccccc2c1=O | 1 (≈ 3.13 µM)

system: Staphylococcus aureus; experiment: Antibacterial activity against methicillin-resistant Staphylococcus aureus S22 measured after overnight incubation by broth double-dilution method; assay type: functional; conditions: not given; in short: as §1

SMILES | MIC [µg/mL]
CCCCCCCCCCCCn1sc2ccccc2c1=O | 3.9 (≈ 12.2 µM)

system: Staphylococcus aureus; experiment: Antibacterial activity against methicillin-resistant Staphylococcus aureus S24 measured after overnight incubation by broth double-dilution method; assay type: functional; conditions: not given; in short: as §1

SMILES | MIC [µg/mL]
CCCCCCCCCCCCn1sc2ccccc2c1=O | 1 (≈ 3.13 µM)

system: Staphylococcus aureus; experiment: Antibacterial activity against methicillin-resistant Staphylococcus aureus USA100 measured after overnight incubation by broth double-dilution method; assay type: functional; conditions: not given; in short: as §1

SMILES | MIC [µg/mL]
CCCCCCCCCCCCn1sc2ccccc2c1=O | 3.9 (≈ 12.2 µM)

system: Staphylococcus aureus; experiment: Antibacterial activity against methicillin-resistant Staphylococcus aureus USA200 measured after overnight incubation by broth double-dilution method; assay type: functional; conditions: not given; in short: as §1

SMILES | MIC [µg/mL]
CCCCCCCCCCCCn1sc2ccccc2c1=O | 7.8 (≈ 24.4 µM)

system: Staphylococcus aureus; experiment: Antibacterial activity against methicillin-resistant Staphylococcus aureus USA300 measured after overnight incubation by broth double-dilution method; assay type: functional; conditions: not given; in short: as §1

SMILES | MIC [µg/mL]
CCCCCCCCCCCCn1sc2ccccc2c1=O | 7.8 (≈ 24.4 µM)

system: Staphylococcus aureus; experiment: Antibacterial activity against methicillin-resistant Staphylococcus aureus USA600 measured after overnight incubation by broth double-dilution method; assay type: functional; conditions: not given; in short: as §1

SMILES | MIC [µg/mL]
CCCCCCCCCCCCn1sc2ccccc2c1=O | 7.8 (≈ 24.4 µM)

system: Staphylococcus epidermidis; experiment: Antibacterial activity against Staphylococcus epidermidis ATCC 35984 measured after overnight incubation by broth double-dilution method; assay type: functional; conditions: RP62A
In short: (§2)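 MIC by broth double-dilution in Mueller-Hinton medium. Re-testing at the time-kill inoculum used 1×10^6 CFU/mL.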

SMILES | MIC [µg/mL]
CCCCCCCCCCCCn1sc2ccccc2c1=O | 0.25 (≈ 0.782 µM)

system: Enterococcus faecalis; experiment: Antibacterial activity against Enterococcus faecalis ATCC 29212 measured after overnight incubation by broth double-dilution method; assay type: functional; conditions: not given; in short: as §2

SMILES | MIC [µg/mL]
CCCCCCCCCCCCn1sc2ccccc2c1=O | > 125

system: Enterococcus faecalis; experiment: Antibacterial activity against Enterococcus faecalis ATCC 49533 measured after overnight incubation by broth double-dilution method; assay type: functional; conditions: not given; in short: as §2

SMILES | MIC [µg/mL]
CCCCCCCCCCCCn1sc2ccccc2c1=O | > 125

system: Enterococcus faecium; experiment: Antibacterial activity against Enterococcus faecium BM4105-RF measured after overnight incubation by broth double-dilution method; assay type: functional; conditions: not given; in short: as §1

SMILES | MIC [µg/mL]
CCCCCCCCCCCCn1sc2ccccc2c1=O | 3.9 (≈ 12.2 µM)

system: Enterococcus; experiment: Antibacterial activity against Vancomycin-resistant Enterococcus measured after overnight incubation by broth double-dilution method; assay type: functional; conditions: not given; in short: as §1

SMILES | MIC [µg/mL]
CCCCCCCCCCCCn1sc2ccccc2c1=O | 1 (≈ 3.13 µM)

system: Listeria monocytogenes; experiment: Antibacterial activity against Listeria monocytogenes ATCC 19115 measured after overnight incubation by broth double-dilution method; assay type: functional; conditions: not given; in short: as §2

SMILES | MIC [µg/mL]
CCCCCCCCCCCCn1sc2ccccc2c1=O | 15.6 (≈ 48.8 µM)

system: Mycolicibacterium smegmatis; experiment: Antibacterial activity against Mycobacterium smegmatis MC2-155 measured after overnight incubation by broth double-dilution method; assay type: functional; conditions: str. MC2 155; in short: as §1

SMILES | MIC [µg/mL]
CCCCCCCCCCCCn1sc2ccccc2c1=O | 7.8 (≈ 24.4 µM)
